Assay results from ChEMBL document CHEMBL1154876, “Synthesis and antimicrobial studies on novel sulfonamides containing 4-azidomethyl coumarin” (2010).
Values after ≈ are worked out from the molar mass of the structure shown.

How the values were obtained:
Format in all cases: functional
Mucor = assay: Antifungal activity against Mucor fuscus after 48 to 72 hrs by broth micro dilution method
In short: (§1)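 Test compounds were prepared as 10 mg/ml DMSO stocks and serially diluted twofold in Sabouraud's dextrose broth over 500, 250, 125, 62.5, 31.25, 16, 8, 4, 2 and 1, alongside fluconazole as reference. Plates were inoculated with 1–5 × 10⁴ cfu/ml and held at 25 °C for 48–72 h. The MIC was the lowest concentration showing no visible growth.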

Aspergillus fumigatus = assay: Antifungal activity against Aspergillus fumigatus after 48 to 72 hrs by broth microdilution method; in short: as §1
Fusarium oxysporum = assay: Antifungal activity against Fusarium oxysporum after 48 to 72 hrs by broth microdilution method; in short: as §1
Candida albicans = assay: Antifungal activity against Candida albicans after 48 to 72 hrs by broth microdilution method; in short: as §1
Escherichia coli = assay: Antibacterial activity against Escherichia coli MTCC 1089 after 18 hrs by broth microdilution method; conditions: MTCC 1089, 18 h
Klebsiella pneumoniae = assay: Antibacterial activity against Klebsiella pneumoniae MTCC 3384 after 18 hrs by broth microdilution method; conditions: MTCC 3384, 18 h
Pseudomonas aeruginosa = assay: Antibacterial activity against Pseudomonas aeruginosa MTCC 1034 after 18 hrs by broth microdilution method; conditions: MTCC 1034, 18 h
Penicillium chrysogenum = assay: Antifungal activity against Penicillium chrysogenum after 48 to 72 hrs by broth microdilution method; in short: as §1
Aspergillus niger = assay: Antifungal activity against Aspergillus niger after 48 to 72 hrs by broth microdilution method; in short: as §1
Enterococcus faecalis = assay: Antibacterial activity against Streptococcus faecalis MTCC 3382 after 18 hrs by broth microdilution method; conditions: MTCC 3382, 18 h
Staphylococcus aureus = assay: Antibacterial activity against Staphylococcus aureus MTCC 3160 after 18 hrs by broth microdilution method; conditions: MTCC 3160, 18 h
Bacillus subtilis = assay: Antibacterial activity against Bacillus subtilis MTCC 297 after 18 hrs by broth microdilution method; conditions: MTCC 297, 18 h

SMILES | MIC (Mucor) | MIC (Aspergillus fumigatus) | MIC (Fusarium oxysporum) | MIC (Candida albicans) | MIC (Escherichia coli) | MIC (Klebsiella pneumoniae) | MIC (Pseudomonas aeruginosa) | MIC (Penicillium chrysogenum) | MIC (Aspergillus niger) | MIC (Enterococcus faecalis) | MIC (Staphylococcus aureus) | MIC (Bacillus subtilis)
Cc1cc2oc(=O)cc(CN=[N+]=[N-])c2cc1S(=O)(=O)Nc1ccccc1 | 4 µg/mL (≈ 10.8 µM) | 8 µg/mL (≈ 21.6 µM) | 4 µg/mL (≈ 10.8 µM) | 16 µg/mL (≈ 43.2 µM) | 125 µg/mL (≈ 337 µM) | 125 µg/mL (≈ 337 µM) | 125 µg/mL (≈ 337 µM) | 2 µg/mL (≈ 5.4 µM) | 8 µg/mL (≈ 21.6 µM) | 31.2 µg/mL (≈ 84.4 µM) | 4 µg/mL (≈ 10.8 µM) | 31.2 µg/mL (≈ 84.4 µM)
Cc1cccc(NS(=O)(=O)c2cc3c(CN=[N+]=[N-])cc(=O)oc3cc2C)c1 | 62.5 µg/mL (≈ 163 µM) | 8 µg/mL (≈ 20.8 µM) | 125 µg/mL (≈ 325 µM) | 4 µg/mL (≈ 10.4 µM) | > 500 µg/mL | 4 µg/mL (≈ 10.4 µM) | 2 µg/mL (≈ 5.2 µM) | 8 µg/mL (≈ 20.8 µM) | 1 µg/mL (≈ 2.6 µM) | 250 µg/mL (≈ 650 µM) | 16 µg/mL (≈ 41.6 µM) | 16 µg/mL (≈ 41.6 µM)
Cc1ccc(NS(=O)(=O)c2cc3c(CN=[N+]=[N-])cc(=O)oc3cc2C)cc1 | 62.5 µg/mL (≈ 163 µM) | 16 µg/mL (≈ 41.6 µM) | 1 µg/mL (≈ 2.6 µM) | 1 µg/mL (≈ 2.6 µM) | > 500 µg/mL | 1 µg/mL (≈ 2.6 µM) | 125 µg/mL (≈ 325 µM) | 16 µg/mL (≈ 41.6 µM) | 4 µg/mL (≈ 10.4 µM) | 16 µg/mL (≈ 41.6 µM) | 16 µg/mL (≈ 41.6 µM) | 8 µg/mL (≈ 20.8 µM)
Cc1cc2oc(=O)cc(CN=[N+]=[N-])c2cc1S(=O)(=O)Nc1ccccc1Cl | 16 µg/mL (≈ 39.5 µM) | 31.2 µg/mL (≈ 77.2 µM) | 4 µg/mL (≈ 9.88 µM) | 62.5 µg/mL (≈ 154 µM) | > 500 µg/mL | 1 µg/mL (≈ 2.47 µM) | 31.2 µg/mL (≈ 77.2 µM) | 31.2 µg/mL (≈ 77.2 µM) | 62.5 µg/mL (≈ 154 µM) | 1 µg/mL (≈ 2.47 µM) | 1 µg/mL (≈ 2.47 µM) | 125 µg/mL (≈ 309 µM)
Cc1cc2oc(=O)cc(CN=[N+]=[N-])c2cc1S(=O)(=O)Nc1c(C)cccc1C | 16 µg/mL (≈ 40.2 µM) | 2 µg/mL (≈ 5.02 µM) | 1 µg/mL (≈ 2.51 µM) | 8 µg/mL (≈ 20.1 µM) | > 500 µg/mL | 1 µg/mL (≈ 2.51 µM) | 2 µg/mL (≈ 5.02 µM) | 31.2 µg/mL (≈ 78.4 µM) | 8 µg/mL (≈ 20.1 µM) | > 500 µg/mL | 125 µg/mL (≈ 314 µM) | > 500 µg/mL
COc1ccccc1NS(=O)(=O)c1cc2c(CN=[N+]=[N-])cc(=O)oc2cc1C | 31.2 µg/mL (≈ 78 µM) | 62.5 µg/mL (≈ 156 µM) | 1 µg/mL (≈ 2.5 µM) | 31.2 µg/mL (≈ 78 µM) | 250 µg/mL (≈ 624 µM) | 62.5 µg/mL (≈ 156 µM) | 125 µg/mL (≈ 312 µM) | > 500 µg/mL | 16 µg/mL (≈ 40 µM) | 1 µg/mL (≈ 2.5 µM) | 31.2 µg/mL (≈ 78 µM) | > 500 µg/mL
COc1cccc(NS(=O)(=O)c2cc3c(CN=[N+]=[N-])cc(=O)oc3cc2C)c1 | 4 µg/mL (≈ 9.99 µM) | 31.2 µg/mL (≈ 78 µM) | 1 µg/mL (≈ 2.5 µM) | 8 µg/mL (≈ 20 µM) | > 500 µg/mL | 2 µg/mL (≈ 4.99 µM) | 1 µg/mL (≈ 2.5 µM) | 125 µg/mL (≈ 312 µM) | 2 µg/mL (≈ 4.99 µM) | 1 µg/mL (≈ 2.5 µM) | 16 µg/mL (≈ 40 µM) | > 500 µg/mL
Cc1ccc(NS(=O)(=O)c2cc3c(CN=[N+]=[N-])cc(=O)oc3cc2C)cc1C | 1 µg/mL (≈ 2.51 µM) | 8 µg/mL (≈ 20.1 µM) | 1 µg/mL (≈ 2.51 µM) | 8 µg/mL (≈ 20.1 µM) | 125 µg/mL (≈ 314 µM) | 125 µg/mL (≈ 314 µM) | 125 µg/mL (≈ 314 µM) | 2 µg/mL (≈ 5.02 µM) | 4 µg/mL (≈ 10 µM) | 8 µg/mL (≈ 20.1 µM) | 4 µg/mL (≈ 10 µM) | 31.2 µg/mL (≈ 78.4 µM)
Cc1ccc(NS(=O)(=O)c2cc3c(CN=[N+]=[N-])cc(=O)oc3cc2C)c(C)c1 | 16 µg/mL (≈ 40.2 µM) | 16 µg/mL (≈ 40.2 µM) | 1 µg/mL (≈ 2.51 µM) | 8 µg/mL (≈ 20.1 µM) | > 500 µg/mL | 62.5 µg/mL (≈ 157 µM) | 4 µg/mL (≈ 10 µM) | 31.2 µg/mL (≈ 78.4 µM) | 4 µg/mL (≈ 10 µM) | 62.5 µg/mL (≈ 157 µM) | 16 µg/mL (≈ 40.2 µM) | 125 µg/mL (≈ 314 µM)
COc1ccc(NS(=O)(=O)c2cc3c(CN=[N+]=[N-])cc(=O)oc3cc2C)cc1 | 250 µg/mL (≈ 624 µM) | 2 µg/mL (≈ 4.99 µM) | 1 µg/mL (≈ 2.5 µM) | 8 µg/mL (≈ 20 µM) | 250 µg/mL (≈ 624 µM) | 1 µg/mL (≈ 2.5 µM) | 8 µg/mL (≈ 20 µM) | 250 µg/mL (≈ 624 µM) | 2 µg/mL (≈ 4.99 µM) | 1 µg/mL (≈ 2.5 µM) | 4 µg/mL (≈ 9.99 µM) | > 500 µg/mL
CCOc1ccc(NS(=O)(=O)c2cc3c(CN=[N+]=[N-])cc(=O)oc3cc2C)cc1 | 62.5 µg/mL (≈ 151 µM) | > 500 µg/mL | 1 µg/mL (≈ 2.41 µM) | 16 µg/mL (≈ 38.6 µM) | 62.5 µg/mL (≈ 151 µM) | 16 µg/mL (≈ 38.6 µM) | 62.5 µg/mL (≈ 151 µM) | > 500 µg/mL | 250 µg/mL (≈ 603 µM) | 1 µg/mL (≈ 2.41 µM) | 2 µg/mL (≈ 4.83 µM) | > 500 µg/mL
O=C(O)c1cn(C2CC2)c2cc(N3CCNCC3)c(F)cc2c1=O [CIPROFLOXACIN] |  |  |  |  |  | 1 µg/mL (≈ 3.02 µM) | 1 µg/mL (≈ 3.02 µM) |  |  | 1 µg/mL (≈ 3.02 µM) | 1 µg/mL (≈ 3.02 µM) | 1 µg/mL (≈ 3.02 µM)
OC(Cn1cncn1)(Cn1cncn1)c1ccc(F)cc1F [FLUCONAZOLE] | 8 µg/mL (≈ 26.1 µM) | 8 µg/mL (≈ 26.1 µM) | 8 µg/mL (≈ 26.1 µM) | 8 µg/mL (≈ 26.1 µM) |  |  |  | 8 µg/mL (≈ 26.1 µM) | 8 µg/mL (≈ 26.1 µM) |  |  | 
